Experiments:
Histamine H3 receptor [1] = molecular target: Histamine H3 receptor (Homo sapiens, UniProt Q9Y5N1); assay: Displacement of [3H]histamine from human H3 receptor expressed in HEK cell membranes; design: species or system HEK293
Histamine H1 receptor [2] = molecular target: Histamine H1 receptor (Homo sapiens, UniProt P35367); assay: Displacement of [3H]histamine from human H1 receptor expressed in HEK cell membranes; design: species or system HEK293
Histamine H4 receptor [3] = molecular target: T1, Histamine H4 receptor (Homo sapiens, UniProt Q9H3N8); assay: Displacement of [3H]histamine from human H4 receptor expressed in HEK cell membranes; design: species or system HEK293
T1 sequence (Q9H3N8 whole entry): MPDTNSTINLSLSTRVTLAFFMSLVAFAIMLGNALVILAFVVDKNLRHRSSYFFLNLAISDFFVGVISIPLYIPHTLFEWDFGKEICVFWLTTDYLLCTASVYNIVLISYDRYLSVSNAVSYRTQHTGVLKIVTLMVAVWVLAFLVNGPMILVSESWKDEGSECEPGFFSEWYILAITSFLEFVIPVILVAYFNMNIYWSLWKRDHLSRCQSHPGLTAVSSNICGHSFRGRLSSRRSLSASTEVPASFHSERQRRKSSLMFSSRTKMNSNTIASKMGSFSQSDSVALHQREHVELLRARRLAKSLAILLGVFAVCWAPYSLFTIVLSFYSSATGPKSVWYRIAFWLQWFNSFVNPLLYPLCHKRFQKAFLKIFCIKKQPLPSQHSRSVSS

[4] = molecular target: Histamine H2 receptor (Homo sapiens) (UniProt P25021); assay: Displacement of cimetidine from H2 receptor at 10 uM
Histamine H2 receptor (Homo sapiens), sequence (P25021 whole entry): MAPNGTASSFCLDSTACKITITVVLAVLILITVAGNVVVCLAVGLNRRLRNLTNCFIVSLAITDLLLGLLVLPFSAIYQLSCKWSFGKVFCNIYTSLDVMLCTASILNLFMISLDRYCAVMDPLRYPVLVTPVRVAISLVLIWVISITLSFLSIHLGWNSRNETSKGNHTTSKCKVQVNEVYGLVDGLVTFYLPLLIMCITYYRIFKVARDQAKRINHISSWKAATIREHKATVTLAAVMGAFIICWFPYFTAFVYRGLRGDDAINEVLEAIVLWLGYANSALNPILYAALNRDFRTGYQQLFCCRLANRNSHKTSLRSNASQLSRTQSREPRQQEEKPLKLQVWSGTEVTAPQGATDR
Outline: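 Single test concentration of 10 μM, run in duplicate. Result given as percentage displacement of cimetidine binding at the H2 receptor; assay carried out by a contract laboratory.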

Histamine H4 receptor [5] = molecular target: T1, Histamine H4 receptor; assay: Antagonist activity at human H4 receptor expressed in HEK293T cells assessed as inhibition of histamine-induced [35S]GTPgammaS binding; format: functional, cell-based, HEK-293T
Histamine H3 receptor [6] = molecular target: Histamine H3 receptor (Mus musculus, UniProt P58406); assay: Displacement of [3H]histamine from mouse H3R
Histamine H3 receptor (Mus musculus, UniProt P58406), sequence (P58406 whole entry): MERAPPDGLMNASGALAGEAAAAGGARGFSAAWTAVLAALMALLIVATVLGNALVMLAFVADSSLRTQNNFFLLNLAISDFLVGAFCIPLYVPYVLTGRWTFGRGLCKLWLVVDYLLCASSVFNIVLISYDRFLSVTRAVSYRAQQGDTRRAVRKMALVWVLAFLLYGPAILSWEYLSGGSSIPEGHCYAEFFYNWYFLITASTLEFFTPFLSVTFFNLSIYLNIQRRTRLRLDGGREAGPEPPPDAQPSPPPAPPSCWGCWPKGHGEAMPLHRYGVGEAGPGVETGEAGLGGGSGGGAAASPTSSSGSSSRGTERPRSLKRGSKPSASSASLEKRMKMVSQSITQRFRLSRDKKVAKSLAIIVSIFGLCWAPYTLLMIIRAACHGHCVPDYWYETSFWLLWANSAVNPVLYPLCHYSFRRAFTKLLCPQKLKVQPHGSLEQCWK

Histamine H4 receptor [7] = molecular target: T1, Histamine H4 receptor
[8] = Oral bioavailability in mouse; format: ADME, organism-based; conditions: in vivo
[9] = Metabolic stability in human liver microsomes assessed as compound remaining after 60 mins; format: ADME, Microsome; conditions: read-out: Stability
Outline: (§1)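 Liver microsomes (human, mouse or rat) incubated with compound for 60 min. Read-out is percentage of parent compound remaining; assay carried out by a contract laboratory.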

Histamine H1 receptor [10] = molecular target: Histamine H1 receptor (Rattus norvegicus, UniProt P31390); assay: Displacement of [3H]histamine from rat H1R
Histamine H1 receptor (Rattus norvegicus, UniProt P31390), sequence (P31390 whole entry): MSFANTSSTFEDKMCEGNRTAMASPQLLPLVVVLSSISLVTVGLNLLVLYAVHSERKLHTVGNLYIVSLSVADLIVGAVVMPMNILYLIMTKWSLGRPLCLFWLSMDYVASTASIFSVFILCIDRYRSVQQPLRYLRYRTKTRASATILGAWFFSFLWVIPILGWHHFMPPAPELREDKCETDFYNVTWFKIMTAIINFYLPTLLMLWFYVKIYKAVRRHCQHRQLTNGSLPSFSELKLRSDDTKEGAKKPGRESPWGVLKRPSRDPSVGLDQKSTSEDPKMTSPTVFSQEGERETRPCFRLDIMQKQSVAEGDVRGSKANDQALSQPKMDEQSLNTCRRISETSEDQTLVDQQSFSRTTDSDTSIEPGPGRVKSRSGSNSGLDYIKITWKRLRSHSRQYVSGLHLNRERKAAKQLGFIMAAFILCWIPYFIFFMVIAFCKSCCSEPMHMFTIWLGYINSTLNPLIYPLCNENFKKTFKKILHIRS

[11] = Metabolic stability in mouse liver microsomes assessed as compound remaining after 60 mins; format: ADME, Microsome; conditions: read-out: Stability; outline: as §1
Histamine H4 receptor [12] = molecular target: Histamine H4 receptor (Rattus norvegicus, UniProt Q91ZY1); assay: Displacement of [3H]histamine from rat H4R
Histamine H4 receptor (Rattus norvegicus, UniProt Q91ZY1), sequence (Q91ZY1 whole entry): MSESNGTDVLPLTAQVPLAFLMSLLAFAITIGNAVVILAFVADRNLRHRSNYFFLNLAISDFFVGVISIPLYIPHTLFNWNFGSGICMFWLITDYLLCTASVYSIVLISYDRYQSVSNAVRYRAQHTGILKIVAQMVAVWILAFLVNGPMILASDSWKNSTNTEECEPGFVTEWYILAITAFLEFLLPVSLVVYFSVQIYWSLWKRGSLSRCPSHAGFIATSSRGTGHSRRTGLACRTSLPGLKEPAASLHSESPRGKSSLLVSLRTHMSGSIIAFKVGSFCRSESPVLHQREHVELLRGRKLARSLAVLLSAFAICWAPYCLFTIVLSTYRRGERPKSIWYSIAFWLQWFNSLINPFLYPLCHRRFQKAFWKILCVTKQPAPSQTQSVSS

[13] = Half life in mouse; format: ADME, organism-based; conditions: in vivo
Histamine H3 receptor [14] = molecular target: Histamine H3 receptor (Rattus norvegicus, UniProt Q9QYN8); assay: Displacement of [3H]histamine from rat H3R
Histamine H3 receptor (Rattus norvegicus, UniProt Q9QYN8), sequence (Q9QYN8 whole entry): as the sequence (P58406 whole entry) above, with A15T, T286A, G290A, H387R, V389I counted along it

Histamine H4 receptor [15] = molecular target: T2, Histamine H4 receptor (Mus musculus, UniProt Q91ZY2); assay: Displacement of [3H]histamine from mouse H4R
T2 sequence (Q91ZY2 whole entry): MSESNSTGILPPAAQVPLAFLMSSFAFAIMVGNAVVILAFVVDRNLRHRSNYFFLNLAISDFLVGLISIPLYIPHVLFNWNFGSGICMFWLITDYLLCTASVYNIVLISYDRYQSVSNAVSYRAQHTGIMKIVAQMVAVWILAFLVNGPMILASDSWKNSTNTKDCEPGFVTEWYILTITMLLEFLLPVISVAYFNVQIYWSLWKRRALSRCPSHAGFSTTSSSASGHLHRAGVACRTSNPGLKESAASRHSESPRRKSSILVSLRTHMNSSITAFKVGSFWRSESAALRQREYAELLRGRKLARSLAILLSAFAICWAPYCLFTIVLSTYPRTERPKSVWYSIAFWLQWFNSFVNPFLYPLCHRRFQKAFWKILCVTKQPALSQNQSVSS

[16] = Metabolic stability in rat liver microsomes assessed as compound remaining after 60 mins; format: ADME, Microsome; conditions: read-out: Stability; outline: as §1

Histamine H3 receptor (Homo sapiens, UniProt Q9Y5N1), sequence (Q9Y5N1 whole entry): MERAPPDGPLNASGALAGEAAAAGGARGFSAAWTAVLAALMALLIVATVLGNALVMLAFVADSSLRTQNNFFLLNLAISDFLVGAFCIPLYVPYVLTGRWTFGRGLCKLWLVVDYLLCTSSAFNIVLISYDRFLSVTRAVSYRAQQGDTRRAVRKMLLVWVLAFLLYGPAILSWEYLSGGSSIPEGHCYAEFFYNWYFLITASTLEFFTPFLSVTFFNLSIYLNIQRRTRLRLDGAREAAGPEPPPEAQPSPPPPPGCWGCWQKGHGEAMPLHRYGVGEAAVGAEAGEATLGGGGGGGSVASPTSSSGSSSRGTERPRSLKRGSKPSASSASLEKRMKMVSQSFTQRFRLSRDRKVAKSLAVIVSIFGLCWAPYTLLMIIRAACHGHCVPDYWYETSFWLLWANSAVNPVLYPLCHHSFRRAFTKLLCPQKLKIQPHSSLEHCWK
Histamine H1 receptor (Homo sapiens, UniProt P35367), sequence (P35367 whole entry): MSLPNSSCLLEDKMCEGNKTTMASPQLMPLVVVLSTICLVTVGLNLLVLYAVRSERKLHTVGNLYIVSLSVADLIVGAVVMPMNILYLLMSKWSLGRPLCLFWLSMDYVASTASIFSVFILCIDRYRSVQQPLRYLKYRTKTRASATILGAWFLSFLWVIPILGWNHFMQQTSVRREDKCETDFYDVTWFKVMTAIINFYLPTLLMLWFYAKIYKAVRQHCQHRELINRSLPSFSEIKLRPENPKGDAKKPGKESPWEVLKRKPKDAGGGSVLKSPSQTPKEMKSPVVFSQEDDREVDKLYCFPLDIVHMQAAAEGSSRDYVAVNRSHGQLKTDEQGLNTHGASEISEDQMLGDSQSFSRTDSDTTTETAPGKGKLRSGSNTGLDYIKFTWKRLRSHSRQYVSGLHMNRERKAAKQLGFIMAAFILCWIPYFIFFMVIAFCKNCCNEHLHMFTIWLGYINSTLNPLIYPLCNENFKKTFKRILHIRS

Compound `CN1CCN(c2nc(N)nc3cc(-c4ccco4)ccc23)CC1` has a Ki (Histamine H3 receptor [1]) of 98 nM, a Ki (Histamine H1 receptor [2]) of 6420 nM and a Ki (Histamine H4 receptor [3]) of 5 nM. It also gave an Activity [4] of 51%, an IC50 (Histamine H4 receptor [5]) of 83 nM and a Ki (Histamine H4 receptor [5]) of 5 nM.

Compound `Cc1ccc2nc(N)nc(N3CCN(C)CC3)c2c1` has a Ki (Histamine H4 receptor [3]) of 649 nM.

For `Nc1nc(N2CCNCC2)c2ccc(-c3ccco3)cc2n1`, the Ki (Histamine H1 receptor [2]) was 10500 nM, the Ki (Histamine H3 receptor [6]) was 1070 nM and the T1/2 (Histamine H4 receptor [7]) was 4.1 min. For the same compound, the bioavailability [8] was 47%, the Ki (Histamine H4 receptor [3]) was 16 nM and the remaining at 1 h [9] was 96%. For the same compound, the Ki (Histamine H1 receptor [10]) was 3600 nM, the remaining at 1 h [11] was 80% and the IC50 (Histamine H4 receptor [5]) was 106 nM. It also gave a Ki (Histamine H4 receptor [5]) of 7 nM, a Ki (Histamine H4 receptor [12]) of 174 nM and a half-life [13] of 412 min. For the same compound, the Ki (Histamine H3 receptor [14]) was 2560 nM, the Ki (Histamine H4 receptor [15]) was 23 nM and the remaining at 1 h [16] was 83%.

Work on `CN1CCN(c2nc(N)nc3cc(-c4ccoc4)ccc23)CC1` yielded a Ki (Histamine H3 receptor [1]) of 188 nM, a Ki (Histamine H1 receptor [2]) of 7370 nM and an Activity [4] of 54%. The IC50 (Histamine H4 receptor [5]) was 47 nM and the Ki (Histamine H4 receptor [5]) was 4 nM.

`CN1CCN(c2nc3cc(Cl)c(Cl)cc3[nH]c2=O)CC1` gave a Ki (Histamine H4 receptor [3]) of 6 nM.

Compound `CN1CCN(c2nc(N)nc3ccccc23)CC1` has a Ki (Histamine H4 receptor [3]) of 32 nM.

Work on `CN1CCN(c2ncnc3ccccc23)CC1` yielded a Ki (Histamine H4 receptor [3]) of 328 nM.

In the case of `CN1CCN(c2ccnc(N)n2)CC1`, the Ki (Histamine H4 receptor [3]) is reported as 31 nM.

For `CC(=O)c1cccc(-c2ccc3c(N4CCN(C)CC4)nc(N)nc3c2)c1`, the Ki (Histamine H4 receptor [3]) was 15 nM.

Compound `CN1CCN(c2nc(N)nc3cc(-c4ccsc4)ccc23)CC1` has a Ki (Histamine H3 receptor [1]) of 63 nM, a Ki (Histamine H1 receptor [2]) of 2800 nM and a Ki (Histamine H4 receptor [3]) of 4 nM. It also gave an Activity [4] of 74%, an IC50 (Histamine H4 receptor [5]) of 46 nM and a Ki (Histamine H4 receptor [5]) of 3 nM.

Work on `CN1CCN(C(=O)c2nc3ccc(Cl)cc3[nH]2)CC1` yielded a T1/2 (Histamine H4 receptor [7]) of 25.6 min.

In the case of `Nc1nc2c(c(N3CCNCC3)n1)CCC1=C2[C@H]2CCCC[C@H]2O1`, the Ki (Histamine H4 receptor [3]) is reported as 6 nM.

Compound `CC(=O)c1cccc(-c2cccc3c(N4CCN(C)CC4)nc(N)nc23)c1` has a Ki (Histamine H4 receptor [3]) of 676 nM.

Reference: ChEMBL document CHEMBL1933038 (Bioorg Med Chem Lett, 2012)
